Test results taken from ChEMBL document CHEMBL2157862, “A novel spirocyclic tropanyl-Δ²-isoxazoline derivative enhances citalopram and paroxetine binding to serotonin transporters as well as serotonin uptake” (Bioorg Med Chem, 2012).
Calls of active or inactive are those of the source. The rule behind the calls is not given here.

Assays:
[1] = molecular target: Sodium-dependent serotonin transporter (Rattus norvegicus) (UniProt P31652); assay: Displacement of [3H]-citalopram from SERT in rat cortical membranes at 10 uM after 60 mins; assay type: cell membranes; conditions: Membrane
Sequence of Sodium-dependent serotonin transporter (Rattus norvegicus) (P31652 whole entry): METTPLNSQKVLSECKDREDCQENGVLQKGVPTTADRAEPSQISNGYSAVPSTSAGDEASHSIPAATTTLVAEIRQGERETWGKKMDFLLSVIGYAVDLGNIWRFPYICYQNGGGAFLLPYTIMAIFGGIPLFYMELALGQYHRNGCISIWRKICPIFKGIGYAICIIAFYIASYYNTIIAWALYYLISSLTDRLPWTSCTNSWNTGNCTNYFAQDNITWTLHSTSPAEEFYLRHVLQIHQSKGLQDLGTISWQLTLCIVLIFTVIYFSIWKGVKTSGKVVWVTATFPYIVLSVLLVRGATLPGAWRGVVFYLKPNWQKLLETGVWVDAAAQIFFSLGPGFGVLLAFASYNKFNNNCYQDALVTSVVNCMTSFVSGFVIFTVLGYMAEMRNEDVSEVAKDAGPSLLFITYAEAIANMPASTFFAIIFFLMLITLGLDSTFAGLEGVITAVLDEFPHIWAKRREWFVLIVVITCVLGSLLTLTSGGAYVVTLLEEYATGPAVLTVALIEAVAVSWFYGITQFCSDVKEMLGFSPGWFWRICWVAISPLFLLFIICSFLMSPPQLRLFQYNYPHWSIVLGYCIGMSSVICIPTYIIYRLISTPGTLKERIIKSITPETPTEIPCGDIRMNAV
Summary of the method: (§1)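 Frozen rat cortical membranes (washed pellets) in 50 mM Tris-HCl pH 7.4 with 120 mM NaCl and 5 mM KCl, incubated with [3H]citalopram with or without compound. Nonspecific binding defined with 10 µM (S)-citalopram. Bound radioactivity measured by filtration and scintillation counting. Mean ± S.E.M. of replicates; Student's t test vs vehicle.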

[2] = molecular target: Sodium-dependent serotonin transporter (Rattus norvegicus, UniProt P31652); assay: Displacement of [3H]-citalopram from SERT in rat cortical membranes after 60 mins; assay type: cell membranes, Membrane; summary of the method: as §1
Sequence of Sodium-dependent serotonin transporter (P31652 whole entry): as above

[3] = molecular target: Sodium-dependent serotonin transporter (Rattus norvegicus) (UniProt P31652); assay: Increase of [3H]-citalopram binding to SERT in rat cortical membranes at 10 uM after 60 mins; assay type: cell membranes; conditions: Membrane; summary of the method: as §1
[4] = molecular target: Sodium-dependent serotonin transporter (Rattus norvegicus) (UniProt P31652); assay: Increase of SERT-mediated [3H]-5HT uptake in rat brain cortex synaptosomes at 3 to 100 uM after 7 mins by scintillation counting; assay type: subcellular
Summary of the method: (§2)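 Rat cortex P2 synaptosomes from 0.32 M sucrose homogenate, resuspended in HEPES-buffered saline pH 7.4 with glucose, ascorbate and pargyline. Aliquots equal to 3 mg tissue preincubated 7 min at 35 °C with compound. Uptake then ran 5 min after adding 100 nM [3H]5-HT, stopped by filtration, and counted by scintillation. Nonspecific uptake defined with 10 µM (S)-citalopram.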

[5] = molecular target: Sodium-dependent dopamine transporter (Rattus norvegicus, UniProt P23977); assay: Displacement of [3H]-WIN35428 from DAT in rat striatal membranes after 90 mins; assay type: cell membranes, Membrane
Sequence of Sodium-dependent dopamine transporter (P23977 whole entry): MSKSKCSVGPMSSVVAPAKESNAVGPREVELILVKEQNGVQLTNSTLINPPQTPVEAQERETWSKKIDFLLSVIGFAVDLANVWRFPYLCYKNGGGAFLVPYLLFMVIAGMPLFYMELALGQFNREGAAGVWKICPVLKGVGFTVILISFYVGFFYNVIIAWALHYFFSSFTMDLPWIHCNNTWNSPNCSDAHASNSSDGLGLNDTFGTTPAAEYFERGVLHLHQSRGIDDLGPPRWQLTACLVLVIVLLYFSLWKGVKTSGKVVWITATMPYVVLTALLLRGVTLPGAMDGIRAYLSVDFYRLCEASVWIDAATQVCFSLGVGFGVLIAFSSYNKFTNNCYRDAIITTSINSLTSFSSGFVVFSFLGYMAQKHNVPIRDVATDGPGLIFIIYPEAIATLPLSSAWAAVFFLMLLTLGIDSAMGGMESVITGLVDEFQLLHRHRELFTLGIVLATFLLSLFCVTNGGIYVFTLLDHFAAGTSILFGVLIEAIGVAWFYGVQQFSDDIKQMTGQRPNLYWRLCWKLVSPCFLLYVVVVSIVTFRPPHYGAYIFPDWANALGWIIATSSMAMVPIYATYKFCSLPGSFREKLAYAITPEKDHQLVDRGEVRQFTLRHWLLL
Summary of the method: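 Frozen rat striatal membranes in 50 mM Tris-HCl pH 7.4 with 120 mM NaCl and 5 mM KCl, incubated 90 min at 4 °C with 2 nM [3H]WIN 35,428. Nonspecific binding defined with 3 µM nomifensine. Stopped by rapid filtration on albumin-presoaked GF/B filters, then scintillation counting.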

[6] = molecular target: Sodium-dependent serotonin transporter (Rattus norvegicus) (UniProt P31652); assay: Increase of [3H]-citalopram binding to SERT in rat cortical membranes at 3 to 30 uM after 60 mins; assay type: cell membranes; conditions: Membrane; summary of the method: as §1
[7] = molecular target: Sodium-dependent serotonin transporter (Rattus norvegicus) (UniProt P31652); assay: Increase of [3H]-citalopram binding to SERT in rat cortical membranes after 60 mins; assay type: cell membranes; conditions: Membrane; summary of the method: as §1
[8] = molecular target: Sodium-dependent serotonin transporter (Rattus norvegicus) (UniProt P31652); assay: Increase of SERT-mediated [3H]-5HT uptake in rat brain cortex synaptosomes at 10 uM after 7 mins by scintillation counting; assay type: subcellular; summary of the method: as §2
[9] = molecular target: Sodium-dependent serotonin transporter (Rattus norvegicus) (UniProt P31652); assay: Increase of [3H]paroxetine binding to SERT in rat cortical membranes at 10 uM after 60 mins; assay type: cell membranes; conditions: Membrane
Summary of the method: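 Saturation binding in rat cortical membranes (Tris-HCl 50 mM pH 7.4, 120 mM NaCl, 5 mM KCl) at varied [3H]paroxetine concentrations, with or without 10 µM compound. Specific binding by scintillation counting. Mean ± SD of 4 replicates. One-site hyperbola fit gave Bmax and Kd.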

[10] = molecular target: Sodium-dependent serotonin transporter (Rattus norvegicus) (UniProt P31652); assay: Increase of SERT-mediated [3H]-5HT uptake in rat brain cortex synaptosomes after 7 mins by scintillation counting; assay type: subcellular; summary of the method: as §2
[11] = molecular target: Sodium-dependent serotonin transporter (Rattus norvegicus) (UniProt P31652); assay: Increase of SERT-mediated [3H]-5HT uptake in rat brain cortex synaptosomes at 10 to 30 uM after 7 mins by scintillation counting; assay type: subcellular; summary of the method: as §2
[12] = molecular target: Sodium-dependent serotonin transporter (Rattus norvegicus) (UniProt P31652); assay: Increase of [3H]-citalopram binding to SERT in rat cortical membranes at 10 to 30 uM after 60 mins; assay type: cell membranes; conditions: Membrane; summary of the method: as §1

Structure (SMILES): C#CCOC1=NO[C@]2(C1)C[C@H]1CC[C@@H](C2)[N+]1(C)C
- inhibition [1]: inactive

Structure (SMILES): CN1O[C@]2(CC1=O)C[C@H]1CC[C@@H](C2)N1
- IC50 [2]: 5 µM

Structure (SMILES): CCOC1=NO[C@]2(C1)C[C@H]1CC[C@@H](C2)N1C
- Activity [3]: 11%
- Activity [4]: Active
- IC50 [5]: 5 µM
- inhibition [1]: inactive
- Activity [6]: Active

Structure (SMILES): CN1[C@@H]2CC[C@H]1C[C@@]1(CC(Br)=NO1)C2
- inhibition [1]: inactive

Structure (SMILES): C[N+]1(C)[C@@H]2CC[C@H]1C[C@@]1(CC(CO)=NO1)C2
- inhibition [1]: inactive

Structure (SMILES): COC1=NO[C@]2(C1)C[C@H]1CC[C@@H](C2)N1
- inhibition [1]: inactive

Structure (SMILES): CN1[C@@H]2CC[C@H]1C[C@@]1(CC(CO)=NO1)C2
- inhibition [1]: inactive

Structure (SMILES): C#CCOC1=NO[C@]2(C1)C[C@H]1CC[C@@H](C2)N1C
- inhibition [1]: inactive

Structure (SMILES): COC1=NO[C@]2(C1)C[C@H]1CC[C@@H](C2)[N+]1(C)C
- inhibition [1]: inactive

Structure (SMILES): O=C1C[C@]2(C[C@H]3CC[C@@H](C2)N3)ON1
- IC50 [5]: 5 µM
- inhibition [1]: inactive

Structure (SMILES): C[N+]1(C)[C@@H]2CC[C@H]1C[C@@]1(CC(Br)=NO1)C2
- inhibition [1]: inactive

Structure (SMILES): CCOC(=O)C1=NO[C@]2(C1)C[C@H]1CC[C@@H](C2)N1C
- inhibition [1]: inactive

Structure (SMILES): CN1[C@@H]2CC[C@H]1C[C@@]1(CC(=O)NO1)C2
- inhibition [1]: inactive

Structure (SMILES): C[N+]1(C)[C@@H]2CC[C@H]1C[C@@]1(CC(OCc3ccccc3)=NO1)C2
- inhibition [1]: inactive

Structure (SMILES): c1ccc(COC2=NO[C@]3(C2)C[C@H]2CC[C@@H](C3)N2)cc1
- IC50 [5]: 5 µM
- inhibition [1]: inactive

Structure (SMILES): CCOC(=O)C1=NO[C@]2(C1)C[C@H]1CC[C@@H](C2)[N+]1(C)C
- inhibition [1]: inactive

Structure (SMILES): CN1O[C@]2(CC1=O)C[C@H]1CC[C@@H](C2)N1C
- inhibition [1]: inactive
- Activity [7]: inactive

Structure (SMILES): CN1[C@@H]2CC[C@H]1C[C@@]1(CC(OCc3ccccc3)=NO1)C2
- inhibition [1]: inactive

Structure (SMILES): COC1=NO[C@]2(C1)C[C@H]1CC[C@@H](C2)N1C
- Activity [3]: 25%
- Activity [8]: 30%
- Activity [9]: Active
- Activity [10]: Dose-dependent effect
- inhibition [1]: inactive
- Activity [11]: Active
- Activity [7]: Dose-dependent effect
- Activity [12]: Active

Structure (SMILES): CCOC1=NO[C@]2(C1)C[C@H]1CC[C@@H](C2)N1
- IC50 [5]: 5 µM
- inhibition [1]: inactive

Structure (SMILES): BrC1=NO[C@]2(C1)C[C@H]1CC[C@@H](C2)N1
- inhibition [1]: inactive

Structure (SMILES): C#CCOC1=NO[C@]2(C1)C[C@H]1CC[C@@H](C2)N1
- inhibition [1]: inactive

Structure (SMILES): CCOC1=NO[C@]2(C1)C[C@H]1CC[C@@H](C2)[N+]1(C)C
- IC50 [5]: 5 µM
- inhibition [1]: inactive
